This is an account of results in ChEMBL document CHEMBL1123810, “Synthesis and cardiotonic activity of a series of substituted 4-alkyl-2(1H)-quinazolinones” (J Med Chem, 1987).

In the first experiment the test system is Canis familiaris. As to the kind of experiment: Effect on arterial blood pressure (MAP) in anesthetized open-chest dogs at 3.75 mg/kg intravenous dose. The experiment is classed as functional, Canis lupus familiaris.
Conditions: not given
In short, it runs like this:
(§1)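 Pentobarbital-anesthetized (45 mg/kg i.p.), ventilated mongrel dogs, open chest. MAP came from a femoral artery cannula, HR from a cardiotachometer triggered by the pressure pulse, and CF from a right-ventricle strain gauge. Compound in 10% DMF/saline or as the HCl salt in saline was infused iv in 3–4 stepwise rising doses, each over 5 min. Responses are % change from predrug control at the maximum dose given.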
As for `Cc1nc(O)nc2ccc(N3CCCCC3)cc12`, the Change is given as -21%.

For `COc1ccc2nc(O)nc(C)c2c1`, the Change is reported as -10%.

The test system of another experiment is Canis familiaris. In words: Effect that produces a 50% increase in myocardial contractile force (CF) above control in anesthetized open-chest dogs at 8.75 mg/kg intravenous dose. As to conditions: Canis lupus familiaris, Myocardium. It is filed as functional. In short, it runs like this:
(§2)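 Anesthetized (pentobarbital 45 mg/kg i.p.), artificially respired mongrel dogs with right thoracotomy. Contractile force was read by a strain gauge on the right ventricle. Compound was given in 10% DMF in saline, or as the HCl salt in saline, by femoral vein infusion in 3–4 stepwise increasing doses, each over 5 min. ED50 (mg/kg iv) is the dose giving a 50% CF rise over control, taken from 3–4 point dose–response curves by graphic estimation (n = 1, 2 dogs) or linear regression (n ≥ 3).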
By ED50 is commonly meant the dose at which the effect has come halfway, by size or by number of responders. A high value points to a need for a large dose. Take `Cc1nc(O)nc2ccc(N(C)C)cc12`: it took a dose of 1.2 mg/kg to reach the 50% effect level (ED50).

Compound `COc1cc2nc(O)nc(C)c2cc1OC` returned an ED50 of 2.42 mg/kg.

The compound `Br.Cc1nc(O)nc2ccc(O)c(O)c12` came in with a median effective dose (ED50) of more than 8.75 mg/kg.

As to `COc1cc2nc(O)nc(C(F)(F)F)c2cc1OC`, the median effective dose (ED50) is more than 8.75 mg/kg.

The compound `COc1cc2nc(O)nc(C3CCCC3)c2cc1OC` yielded an ED50 of more than 8.75 mg/kg.

Turning to `Cc1nc(O)nc2ccc(Cl)cc12`, the ED50 came to 1.8 mg/kg.

`Cc1nc(O)nc2cc3c(cc12)OCO3` had a 50% effective dose (ED50) of 5.65 mg/kg.

Turning to `COc1cc(OC)c2nc(O)nc(C)c2c1`, the median effective dose (ED50) stood at 7.45 mg/kg.

As to `COc1cc(OC)c2c(C)nc(O)nc2c1`, the ED50 turned out to be 2.08 mg/kg. This ED50 is about 3.6-fold lower than that of the compound before.

The compound `COc1cc2nc(O)nc(-c3ccccc3)c2cc1OC` showed an ED50 of 4.1 mg/kg.

The compound `Cc1nc(O)nc2ccccc12` came in with an ED50 of 3.45 mg/kg. This ED50 and that of the compound before are within 1.5-fold of each other.

In the case of `COc1cc2nc(O)nc(C(C)C)c2cc1OC`, the median effective dose (ED50) was determined as 1.39 mg/kg.

The next experiment relates to Canis familiaris. As to the kind of experiment: Effect on arterial blood pressure (MAP) in anesthetized open-chest dogs at 8.75 mg/kg intravenous dose. It is filed as functional, Canis lupus familiaris.
Conditions: not given
The method, boiled down: as §1
Consider `Cc1nc(O)nc2ccc(N(C)C)cc12`, for which the Change was -23%.

As to `COc1cc2nc(O)nc(C)c2cc1OC`, the Change was -35%.

On to `Br.Cc1nc(O)nc2ccc(O)c(O)c12`, for which the Change worked out at 8%.

With `COc1cc2nc(O)nc(C(F)(F)F)c2cc1OC`, the Change is -15%.

As for `COc1cc2nc(O)nc(C3CCCC3)c2cc1OC`, the Change was -19%.

`Cc1nc(O)nc2ccc(Cl)cc12`: the Change was -21%.

`Cc1nc(O)nc2cc3c(cc12)OCO3`: the Change stood at 1%.

Turning to `COc1cc(OC)c2nc(O)nc(C)c2c1`, the Change is given as -6%.

Consider `COc1cc(OC)c2c(C)nc(O)nc2c1`, for which the Change is -40%.

Regarding `COc1cc2nc(O)nc(-c3ccccc3)c2cc1OC`, the Change is recorded as -25%.

Turning to `Cc1nc(O)nc2ccccc12`, the Change was -8%.

As for `COc1cc2nc(O)nc(C(C)C)c2cc1OC`, the Change is on record as -27%.

The next experiment has as its system Canis familiaris. As to the kind of experiment: Effect on heart rate (HR) in anesthetized open-chest dogs at 3.75 mg/kg intravenous dose. It is filed as functional, Canis lupus familiaris.
Conditions: not given
In short, it runs like this:
as §1
Consider `Cc1nc(O)nc2ccc(N3CCCCC3)cc12`, for which the Change came to 35%.

On to `COc1ccc2nc(O)nc(C)c2c1`, for which the Change is listed as 18%.

The subject of another experiment is Canis familiaris. As to the kind of experiment: Effect on myocardial contractile force (CF) in anesthetized open-chest dogs at 8.75 mg/kg intravenous dose. It is filed as functional, Canis lupus familiaris, Myocardium.
Conditions: not given
The method, boiled down: as §1
Consider `Cc1nc(O)nc2ccc(N(C)C)cc12`, for which the Change is 90%.

With `COc1cc2nc(O)nc(C)c2cc1OC`, the Change was found to be 90%.

With `Br.Cc1nc(O)nc2ccc(O)c(O)c12`, the Change is on record as 39%.

As for `COc1cc2nc(O)nc(C(F)(F)F)c2cc1OC`, the Change is recorded as 23%.

`COc1cc2nc(O)nc(C3CCCC3)c2cc1OC`: the Change was 71%.

Take `Cc1nc(O)nc2ccc(Cl)cc12`: the Change is 85%.

`Cc1nc(O)nc2cc3c(cc12)OCO3`: the Change worked out at 66%.

`COc1cc(OC)c2nc(O)nc(C)c2c1`: the Change is 60%.

For `COc1cc(OC)c2c(C)nc(O)nc2c1`, the Change is 97%.

Consider `COc1cc2nc(O)nc(-c3ccccc3)c2cc1OC`, for which the Change is listed as 106%.

For the compound `Cc1nc(O)nc2ccccc12`, the Change came out at 93%.

Consider `COc1cc2nc(O)nc(C(C)C)c2cc1OC`, for which the Change is 112%.

The test system of a further experiment is Canis familiaris. As to the kind of experiment: Effect on heart rate (HR) in anesthetized open-chest dogs at 8.75 mg/kg intravenous dose. The experiment is classed as functional, Canis lupus familiaris.
Conditions: not given
The method, boiled down: as §1
`Cc1nc(O)nc2ccc(N(C)C)cc12`: the Change worked out at 23%.

Turning to `COc1cc2nc(O)nc(C)c2cc1OC`, the Change came to 19%.

Regarding `Br.Cc1nc(O)nc2ccc(O)c(O)c12`, the Change is reported as 0%.

With `COc1cc2nc(O)nc(C(F)(F)F)c2cc1OC`, the Change came out at 0%.

On to `COc1cc2nc(O)nc(C3CCCC3)c2cc1OC`, for which the Change worked out at 11%.

Regarding `Cc1nc(O)nc2ccc(Cl)cc12`, the Change amounted to 33%.

As for `Cc1nc(O)nc2cc3c(cc12)OCO3`, the Change is given as 10%.

With `COc1cc(OC)c2nc(O)nc(C)c2c1`, the Change is reported as 13%.

Regarding `COc1cc(OC)c2c(C)nc(O)nc2c1`, the Change is 25%.

With `COc1cc2nc(O)nc(-c3ccccc3)c2cc1OC`, the Change is listed as 7%.

As for `Cc1nc(O)nc2ccccc12`, the Change amounted to 16%.

Regarding `COc1cc2nc(O)nc(C(C)C)c2cc1OC`, the Change is recorded as 21%.

For the next experiment, the system named is Canis familiaris. As to the kind of experiment: Effect on myocardial contractile force (CF) in anesthetized open-chest dogs at 3.75 mg/kg intravenous dose. The experiment is classed as functional, Canis lupus familiaris, Myocardium.
Conditions: not given
The method, boiled down:
as §1
As for `Cc1nc(O)nc2ccc(N3CCCCC3)cc12`, the Change is on record as 116%.

As to `COc1ccc2nc(O)nc(C)c2c1`, the Change was 111%.

In a further experiment the target is Phosphodiesterase 3 (Canis familiaris). As to the kind of experiment: Inhibitory activity against canine cardiac fraction III cyclic AMP phosphodiesterase (PDE III).
Conditions: not given
Usually IC50 stands for the concentration needed to halve the response being measured. `Cc1nc(O)nc2ccc(N(C)C)cc12` had a 50% inhibitory concentration (IC50) of 38 µM.

On to `COc1cc2nc(O)nc(C)c2cc1OC`, for which the IC50 was determined as 100 µM.

Regarding `Br.Cc1nc(O)nc2ccc(O)c(O)c12`, the IC50 stood at 18 µM.

Compound `COc1cc2nc(O)nc(C(F)(F)F)c2cc1OC` had a half-inhibitory concentration (IC50) of 100 µM.

As to `COc1cc2nc(O)nc(C3CCCC3)c2cc1OC`, the IC50 was found to be 22 µM.

Consider `COc1cc(OC)c2nc(O)nc(C)c2c1`, for which the half-inhibitory concentration (IC50) was found to be 190 µM.

`COc1cc(OC)c2c(C)nc(O)nc2c1` registered an IC50 of 25 µM. This IC50 lies about 7.6-fold lower than the previous one.

For the compound `COc1cc2nc(O)nc(-c3ccccc3)c2cc1OC`, the half-inhibitory concentration (IC50) is 14 µM. This IC50 is about 1.8-fold lower than that of the compound before.

For `Cc1nc(O)nc2ccccc12`, the 50% inhibitory concentration (IC50) was determined as 138 µM.

The compound `COc1cc2nc(O)nc(C(C)C)c2cc1OC` returned a half-maximal inhibitory concentration (IC50) of 43 µM.

Another experiment concerns Canis familiaris. In words: 50% increase in myocardial contractile force (CF) above control in anesthetized open-chest dogs at 3.75 mg/kg intravenous dose. It is filed as functional. To be noted: Canis lupus familiaris, Myocardium. In short, it runs like this:
as §2
Turning to `Cc1nc(O)nc2ccc(N3CCCCC3)cc12`, the 50% effect level (ED50) was put at a dose of 1.13 mg/kg.

The compound `COc1ccc2nc(O)nc(C)c2c1` returned an ED50 of 1.32 mg/kg.
